Bioassay records from PubChem.
Shown are actives, neighbours in structure and some others; about 3.5% of the full set was active somewhere.
RGS4 act – potentiators or activators of RGS4 | HEK293 M3R/inducible RGS4, carbachol calcium flux Fluo4; active compounds read low | B-score at 10 µM | 310,000 tested, 0.92% active;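 active = B-score of the integrated calcium signal more than 4 SD below the library mean, with starting fluorescence not abnormally high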;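 also: negative B-score means reduced calcium response which marks RGS4 activation or potentiation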
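Test system: HEK293 cells with stable M3R and inducible RGS4; also added: carbachol at ECmax as muscarinic agonist stimulus; schedule: dye loading 30 min 37 °C, buffer rest 30 min RT; technique: kinetic calcium fluorescence imaging with Fluo4-AM dye, 2 µM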
MrgX1 antag – human MrgX1 receptor antagonism, primary screen; B-score at 10 µM; 310,000 tested, 1.3% active; MRGX1-HEK293 calcium flux, Fluo-4, BAM8-22 antagonism; active compounds read low; Q96LB2; AID 588676;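 active = calcium-response B-score plate-corrected more than 3 library SD below zero, starting fluorescence within 5 deviations, no agonist response on first addition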;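 also: peak minus trough fluorescence over baseline after final BAM8-22 challenge near maximal dose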
Target sequence (Q96LB2 whole entry, looked up): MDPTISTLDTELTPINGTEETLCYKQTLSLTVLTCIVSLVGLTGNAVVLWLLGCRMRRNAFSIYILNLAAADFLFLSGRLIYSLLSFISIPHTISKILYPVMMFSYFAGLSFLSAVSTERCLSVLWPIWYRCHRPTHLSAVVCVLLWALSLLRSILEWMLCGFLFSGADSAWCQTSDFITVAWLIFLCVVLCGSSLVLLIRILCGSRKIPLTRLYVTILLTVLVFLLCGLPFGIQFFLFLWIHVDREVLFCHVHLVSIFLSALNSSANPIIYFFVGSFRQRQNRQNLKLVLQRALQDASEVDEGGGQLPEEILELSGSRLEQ
RGS4 inh – inhibitors of human RGS4. P49798. HEK293 M3R/RGS4 inducible, Fluo-4 calcium flux; active compounds read high; triggered by carbachol at its EC20. B-score at 10 µM. 310,000 tested, 0.45% active. AID 463165;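 active = B-score, a plate-corrected calcium signal, over three deviations above library mean, with baseline fluorescence within five deviations of library mean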;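 also: RGS4 expression induced by doxycycline in cells with stable M3 receptor; B-score is computed from the integrated fluorescence ratio over baseline after carbachol; higher B-score means a larger calcium signal and so more RGS4 inhibition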
Target sequence (P49798 whole entry, looked up): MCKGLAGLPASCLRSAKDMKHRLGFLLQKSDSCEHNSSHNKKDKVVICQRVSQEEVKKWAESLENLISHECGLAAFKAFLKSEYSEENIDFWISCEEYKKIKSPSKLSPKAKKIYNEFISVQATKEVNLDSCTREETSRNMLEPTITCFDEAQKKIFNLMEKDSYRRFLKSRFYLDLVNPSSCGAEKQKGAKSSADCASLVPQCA
MrgX1 allo act – human MrgX1 positive allosteric modulation, primary screen; Q96LB2; MrgX1-HEK293, Fluo-4 calcium flux, FDSS; active compounds read high; B-score at 10 µM; 310,000 tested, 0.63% active; AID 588675;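 active = plate-corrected calcium response at least 3 library SD above typical, normal starting fluorescence, not activating the receptor alone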;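 also: compound read alongside a low EC10 to EC30 dose of BAM8-22 agonist; peak minus trough fluorescence over baseline measured at the second addition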
MrgX1 ag – agonists of human MrgX1 receptor. MrgX1-HEK293 cells, Fluo-4 calcium fluorescence, agonist mode; active compounds read high. AID 588627. Q96LB2. B-score at 10 µM. 310,000 tested, 0.44% active;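 active = calcium response B-score plate-corrected fluorescence ratio at least 3 library SD, with starting fluorescence B-score inside 5 SD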
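Material: MrgX1-expressing HEK293 cells / Dosing: compound as first of three additions / Incubation: overnight seeding, then 1 h dark dye loading / Signal: Fluo-4 NW calcium fluorescence / Evaluation: B-scored fluorescence response ratio / Benchmarks: positive and negative control wells on each plate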
* = called active by the depositor; i = inactive; x = not tested or not shown.

SMILES	RGS4 act	MrgX1 antag	RGS4 inh	MrgX1 allo act	MrgX1 ag
CC(C)C1OC2c3cccc4cccc(c34)C2N1c1ccccc1 (configuration not stated)	i	i	i	i	39*
CC(=O)Oc1c(Cl)cc(Cl)cc1/C=C/c1ccc2ccccc2n1	i	-8.3*	i	i	i
CC(/C=C1\NC(=S)NC1=O)=C\c1ccccc1	i	-5.1*	i	i	i
O=C(NNC(=O)c1ccccc1Cl)c1cc2cc(OC(F)(F)F)ccc2[nH]1	i	i	i	7.5*	i
Cc1c(N=Cc2cccnc2)c(=O)n(-c2ccccc2)n1C	i	i	i	i	i
CCN(CC)CCOC(=O)c1ccc(NC(=O)C2(c3ccccc3)CCCC2)cc1	-7.4*	i	i	i	i
O=C(N/N=C/c1ccc(OC(F)F)cc1)c1ccc(Br)cc1	i	-5.3*	i	i	i
COc1ccccc1NC1=C(Cl)C(=O)N(c2ccccc2)C1=O	i	i	i	11*	i
O=C(NC1=NCCS1)c1cc(-c2cccc(Br)c2)nc2ccccc12	i	i	i	i	i
Cc1ccc(NC(=S)NNC(=O)c2cccc([N+](=O)[O-])c2)cc1Cl	i	i	i	i	i
COC(=O)c1ccc(CN2CCC(CO)(Cc3cccc(OC)c3)CC2)cc1	i	i	i	i	i
O=S(=O)(Nc1nc2ccccc2[nH]1)c1ccc2ccccc2c1	-9.6*	i	i	i	i
N/C(=N\OC(=O)c1csnn1)c1ccc(C(F)(F)F)cc1	i	i	i	i	i
CN1C(=O)C(O)(CC(=O)/C=C\c2ccc3c(c2)OCO3)c2ccccc21 (configuration not stated)	i	-5.4*	i	i	i
O=C(NCCN1C(=O)S/C(=C\c2ccc(OC(F)F)cc2)C1=O)[C@@H]1CCCN1C(=O)c1cccs1	i	i	i	8.2*	i
CCOc1ccc(N(CC(=O)NCc2ccccc2C)S(C)(=O)=O)cc1	i	i	i	i	i
CCCCn1c(N)c(N(CCOC)C(=O)C2CCN(C(=O)c3ccc(F)cc3)CC2)c(=O)[nH]c1=O	i	i	i	i	i
COc1ccc(C)c2sc(=NC(=O)c3cccc(N4C(=O)CCC4=O)c3)n(C)c12	i	i	i	i	i
COc1cc(/C=C(\C#N)C(=O)NC2CCCCC2)ccc1OCc1ccc(C(=O)O)cc1	i	i	i	7.6*	i
Cc1ccccc1OCC(=O)Nc1ccc(C)c(S(=O)(=O)N2CCCCCC2)c1	i	i	i	i	i
C=CCN1C(=O)/C(=C/c2ccsc2)SC1=S	i	i	i	i	i
COc1ccccc1CNN	i	i	i	8*	i
O=c1[nH]c(-c2ccccc2)c(-c2ccccc2)nc1[N+](=O)[O-]	i	i	i	i	i
Cc1cc(C)c(O)c(-c2n[nH]c3c2C(c2cccc(O)c2)N(Cc2ccco2)C3=O)c1 (configuration not stated)	i	i	i	i	i
O=C(NCc1cccnc1)/C(=C/c1ccco1)NC(=O)c1ccccc1	i	i	i	i	i
SMILES	RGS4 act	MrgX1 antag	RGS4 inh	MrgX1 allo act	MrgX1 ag
CCn1c(SCC(=O)N2CCc3ccccc32)nnc1-c1ccco1	i	i	i	i	i
CN1C(=O)/C(=C/c2ccc(C(=O)Nc3ccc(O)cc3C(=O)O)cc2)SC1=S	i	i	i	i	i
COc1ccc(-c2nnc(SCc3cc(C)cc(C)c3)o2)cc1	-7.2*	i	i	i	i
CSc1nc2ccc(NC(=O)c3ccc(Cl)s3)cc2s1	x	i	x	i	i
O=C(Nc1cc(Sc2ccccn2)cc([N+](=O)[O-])c1)c1ccc(Cl)cc1	-8*	-6.1*	i	i	i
CCc1ccc(CN(C)C(=O)c2cc(COc3cc(C)c(Cl)c(C)c3)on2)nc1	i	i	i	i	i
O=C(Nc1ccccc1Cl)OC1CCCCC1	i	i	i	i	i
Cn1c(C(=O)O)cnc1Sc1ncc(C(F)(F)F)cc1Cl	i	i	i	i	i
COc1ccc(C(=O)CCN2CCN(c3ccc(OC)cc3)CC2)cc1	i	i	i	i	i
CCNC(=S)N/N=C/c1ccc(OCC(=O)Nc2ccc(OC)cc2)c(OC)c1	i	i	i	i	i
O=C(C1CCC(Cn2c(=S)[nH]c3ccccc3c2=O)CC1)N1CCN(c2ccccc2)CC1 (configuration not stated)	i	i	5.4*	i	i
Cc1cccc(CNC(=O)c2cc(S(=O)(=O)N3CCOCC3)cn2C)c1	i	i	i	i	i
O=C(N/N=C\CCc1ccccc1)c1ccco1	i	i	i	i	i
CC(=O)Nc1ccc(S(=O)(=O)Nc2nc3ccccc3nc2Nc2cccc(S(N)(=O)=O)c2)cc1	i	i	i	i	i
COc1ccc(OC)c(NS(=O)(=O)c2ccc3c(c2)C(C)(C)C(=O)N3C)c1	i	i	i	i	i
Cc1ccc(OC(=O)C2c3ccccc3Oc3ccccc32)cc1C	-7.8*	i	i	i	i
COC(=O)[C@@]12CCCN1[C@H](c1ccc(-c3cccc(Cl)c3)cc1)[C@H]1C(=O)N(C)C(=O)[C@H]12	i	i	i	i	i
CC(C)=NNC(=O)C1=NNC(=O)C1	i	i	i	i	i
CCOC(=O)/C(C#N)=C/c1c(N2CCN(c3ccccc3)CC2)nc2ccccn2c1=O	i	i	i	i	i
CCOCCCn1c(SCC(=O)Nc2oc(C)c3c(C)n[nH]c(=O)c23)nnc1-c1ccncc1	i	i	i	i	i
Cc1ccc2cc(CN(CCc3ccccc3)C(=S)NCCCN(C)C)c(=O)[nH]c2c1	i	i	i	6.6*	i
Nn1c(Cc2cccc3ccccc23)nnc1SCc1c(F)cccc1Cl	i	i	i	i	i
O=C(COC(=O)c1cnccn1)NCc1ccc2c(c1)OCO2	i	i	i	i	i
O=[N+]([O-])c1cc([N+](=O)[O-])c(N2CCOCC2)cc1NCc1ccccc1	i	-9.6*	i	i	i
